A selection: hits, their analogues and other compounds. The true share with any hit is near 1.9%.
SR-BI DiI-HDL act: activators of SR-BI mediated HDL lipid uptake; CHO ldlA[mSR-BI] cells, DiI-HDL uptake fluorescence, 3 h; 100 = double the neutral-control signal; 320,000 tested, 0.096% active; AID 504775; activation, % at 12.5 µM;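 active = mean replicate activation of at least 60% and every replicate at or above 60%; inconclusive = mean or all-replicate condition met, but not both; inactive = mean below 60% and not all replicates reaching 60%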;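 note: 0% = median plate neutral-control signal and 100% = twice that signal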
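material = CHO ldlA[mSR-BI] cells | medium = Ham's F12 with 0.5% BSA, HEPES 25 mM, pH 7.4 | reagent = fluorescent DiI-HDL, 10 µg/mL final | compound dosing = single-point compound dose | incubation = 3 h, 37 °C | measured by = bottom-read fluorescence, 550/595 nm | measure = HDL uptake via cellular fluorescence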
SR-BI HDL uptake: mouse SR-BI HDL lipid transfer inhibition; ldlA[mSR-BI] CHO cells, DiI-HDL uptake fluorescence, 3 h; inhibition, % at 12.5 µM; Q61009; AID 488896; 320,000 tested, 0.96% active;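 active = mean replicate inhibition of at least 70% and a set share of replicates each scoring 70 or more; inconclusive = meets just one of the two criteria; inactive = fails both criteria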;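 note: 0% = median of neutral control wells and 100% = median of positive control wells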
Target sequence (Q61009 whole entry, looked up): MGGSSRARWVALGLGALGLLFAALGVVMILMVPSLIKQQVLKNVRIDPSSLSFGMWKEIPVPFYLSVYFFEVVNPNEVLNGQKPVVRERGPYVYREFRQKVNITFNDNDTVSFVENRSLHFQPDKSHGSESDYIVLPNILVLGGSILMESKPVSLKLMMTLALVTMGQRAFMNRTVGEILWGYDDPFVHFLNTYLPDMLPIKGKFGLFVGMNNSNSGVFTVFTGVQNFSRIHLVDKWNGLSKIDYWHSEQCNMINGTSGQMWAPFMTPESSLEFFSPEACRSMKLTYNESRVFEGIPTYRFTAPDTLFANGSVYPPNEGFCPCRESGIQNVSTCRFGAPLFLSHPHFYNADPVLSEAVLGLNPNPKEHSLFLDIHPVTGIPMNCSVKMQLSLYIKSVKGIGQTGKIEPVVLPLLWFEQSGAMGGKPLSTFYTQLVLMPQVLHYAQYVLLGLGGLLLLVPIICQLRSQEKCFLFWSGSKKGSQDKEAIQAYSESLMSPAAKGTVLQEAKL
Neddyl block: blocks human cullin neddylation; P61081+Q13564; TR-FRET cullin neddylation, biochemical; inhibition, % at 25 µM; 360,000 tested, 0.58% active; in the data active = inhibition above about 36%
UBC13 inh: inhibitors of human UBC13 polyubiquitin chain formation | AID 485273 | inhibition, % at 20 µM | TR-FRET | P61088 | 330,000 tested, 0.47% active; in the data active = inhibition above about 45%, passing the limit was not always enough; inconclusive = no clear call, values can overlap the other calls
Target sequence (P61088 whole entry, looked up): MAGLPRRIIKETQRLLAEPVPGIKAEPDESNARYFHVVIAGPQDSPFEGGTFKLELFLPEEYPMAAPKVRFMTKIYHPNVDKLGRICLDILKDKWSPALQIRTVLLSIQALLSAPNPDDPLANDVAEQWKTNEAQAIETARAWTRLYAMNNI
Casp3 counter: inhibits human caspase-3 in UBC13 counter-screen; shares compounds with UBC13 inh; Recombinant caspase-3, Caspase-Glo 3/7 luminescence, 60 min; inhibition, % at 20 µM; 1,400 tested, 4% active; AID 488856;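 active = mean inhibition across replicates above about 26%, limit read from the data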;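 note: plate controls were DMSO with caspase-3 for no effect and DMSO wells lacking enzyme for full effect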
UBC13 conf: human UBC13 polyubiquitin inhibition, confirmed. 1,400 tested, 68% active. UBC13 polyubiquitination, TR-FRET, biochemical. shares compounds with UBC13 inh. inhibition, % at 10 µM; in the data active = inhibition above about 45%; inconclusive = no clear call, values can overlap the other calls
DiI quencher: counter-screen for SR-BI lipid transfer inhibitors: DiI fluorescence quenchers; shares compounds with SR-BI HDL uptake; cell-free DiI-HDL fluorescence quenching, 30 min; AC50, µM (doses to about 35 µM), inactives show at the top dose activity change, negative = quenching; 470 tested, 20% active;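 active = quenching, a falling signal, with AC50 below a set limit tied to the top valid dose, actives reach about 32 µM in these data; inconclusive = no clear call, values can overlap the other calls; inactive = rising signal, and the rest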
Neddyl inh conf: confirmation of human cullin neddylation inhibitors; shares compounds with Neddyl block; TR-FRET cullin neddylation biochemical assay; calls only at 25 µM; 1,800 tested, 13% active; AID 652217; in the data active = inhibition above about 40%;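 note: neddylation substrate is the cullin 1 ring ligase complex with SKP2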
* marks the source's active call; other numbers are inactive results; i = inactive; ? = inconclusive; · = no result shown; + = active, no number; ! = a repeat was not active.

SMILES	SR-BI DiI-HDL act	SR-BI HDL uptake	Neddyl block	UBC13 inh	Casp3 counter	UBC13 conf	others
CCCCCN1C(=O)c2cc(OC)ccc2[C@@]2(C(=O)OCC)Cc3cc(Cl)ccc3[C@@H]12	·	·	4	·	·	·
CC/C(=N\NC(=O)c1ccccc1)c1c(O)n(Cc2ccccc2)c(=O)[nH]c1=O	·	·	39*	-5	·	·	Neddyl inh conf=i
CCc1ccc2c(CN3CC=C(c4ccccc4)CC3)cc(=O)oc2c1	-1	1	-1	6	·	·
CCOC(=O)c1ccc(-[n+]2c(-c3ccccc3)cc(-c3ccccc3)cc2-c2ccccc2)cc1	-18	18	·	22	·	·
O=C1NC(=O)C(=Cc2ccc(-c3ccccc3[N+](=O)[O-])o2)C(=O)N1	-77	77*	-22	-25	·	·
Clc1cccc(N2Cc3cc(-c4ccccc4)ccc3-n3nncc3C2)c1	·	·	-6	·	·	·
O=S1(=O)N(CCN2CC=C(c3c[nH]c4cc(F)ccc34)CC2)c2cccc3c2N1CCC3	-79	79*	-1	1	·	·
COc1ccc(C2=NCC(=O)N(CC(=O)NCc3ccco3)c3sc4c(c32)CCCC4)cc1	-27	27	-6	-12	·	·
NC(Cc1ccc(O)cc1)C(=O)NN=Cc1ccc(N(CCCl)CCCl)cc1 (configuration not stated)	-25	25	41*	·	·	·	Neddyl inh conf=i
CC1(C)Cc2c(sc3c2C(=O)NC(c2cccnc2)N3)CO1 (configuration not stated)	13	-13	43*	-3	·	·	Neddyl inh conf=i
Cc1ccc(N2C(=O)NC(=O)/C(=C/c3cnn(-c4ccc(C)cc4)c3)C2=O)cc1	1	-1	9	-12	·	·
Cc1ccccc1-c1ccc2c(c1)C1c3c(-c4ccccc4)nnn3-c3ccccc3C(=O)N1CC2 (configuration not stated)	·	·	11	·	·	·
O=C1NC(c2cccnc2)Nc2sc3c(c21)CCCC3 (configuration not stated)	-13	13	41*	4	·	·	Neddyl inh conf=i
O=C1C=C2c3ccccc3CC(C(=O)O)C2CC1 (configuration not stated)	·	·	-22	·	·	·
O=C(c1cc(Br)ccc1Cl)N1CCC2(CC1)OCCO2	23	-23	-10	3	·	·
CCCCC(=O)N/N=C/c1c(O)n(-c2cccc3ccccc23)c(=O)[nH]c1=O	10	-10	41*	-4	·	·	Neddyl inh conf=i
CC(C)(C)c1ccc(S(=O)(=O)N2CC3CC(C2)c2cccc(=O)n2C3)cc1 (configuration not stated)	12	-12	-10	-2	·	·	DiI quencher=0%
O=C(Nc1ccccc1F)OC1CN2CCC1CC2 (configuration not stated)	-84	84*	0	5	·	·	DiI quencher=-3%
C=CCNC(=S)N1Cc2cc(Br)ccc2-n2nncc2C1	·	·	-9	·	·	·
O=c1c2cc(Br)ccc2[nH]c(=S)n1-c1ccccc1	10	-10	-12	46*	-4	?
CC[C@H]1c2ccccc2[C@@H]2CC[C@H]1N2c1ccccc1	·	·	1	·	·	·
C=CCOC(=O)c1ccccc1N	6	-6	45*	3	·	·	Neddyl inh conf=i
CN(Cc1cccc(-c2ccncc2)c1)C(=O)Oc1ccc([N+](=O)[O-])cc1	·	·	-32	·	·	·
O=C(N/N=C/c1c(O)n(Cc2ccco2)c(=O)[nH]c1=O)c1ccccc1O	-80	80*	22	-4	·	·
O=C1NC(=O)C(=Cc2cc3c(cc2[N+](=O)[O-])OCO3)C(=O)N1	6	-6	9	7	·	·
SMILES	SR-BI DiI-HDL act	SR-BI HDL uptake	Neddyl block	UBC13 inh	Casp3 counter	UBC13 conf	others
Cc1nc2ccccc2c(=O)n1/N=C/c1cc(Br)cc(Br)c1O	-85	85*	72*	-8	·	·
COCCn1cc(C(=O)N2CCC3(CC2)OCCO3)c2c3ccccc3n(C)c2c1=O	18	-18	39*	12	·	·	Neddyl inh conf=i
CCCCCCn1c(=O)c(C(=O)Nc2cnccn2)c(O)c2ccccc21	-82	82*	-126	42	·	·	DiI quencher=-5%
COc1ccc(C(c2nnnn2C(C)(C)C)N2CCC3(CC2)C(=O)NCN3c2ccccc2)cc1 (configuration not stated)	·	·	2	·	·	·
CC1=C(O)C(=O)C=C2C1=CC=C1C2(C)CCC2(C)C3CC(C)(C(=O)O)CCC3(C)CCC12C (configuration not stated)	-37	37	8	·	·	·
O=C(N/N=C/c1c(O)n(C2CCCCC2)c(=S)[nH]c1=O)c1ccccc1O	-130	130*	·	-36	·	·
CN1[C@@H]2CC[C@H]1CC(OC1c3ccccc3CCc3ccccc31)C2 (some centres not stated)	2	-2	0	58*	-2	37
Cc1cc(N(CCCl)CCCl)ccc1/C=N/N=C(\N)c1cnccn1	-44	44	-15	-2	·	·
CCC(C)n1c(O)c(/C=N/NC(=O)c2ccncc2)c(=O)[nH]c1=S (configuration not stated)	-39	39	43*	-26	·	·	Neddyl inh conf=i
CCOC(=O)[C@]12Cc3cc(OC)ccc3[C@H]1N(C(C)C)C(=O)c1cc(OC)ccc12	·	·	5	·	·	·
Cc1cc(N(CCCl)CCCl)ccc1C=Cc1ccncn1	-76	76*	15	·	·	·
COc1cc(O)c2c(c1)/C=C/C[C@H](O)[C@H](O)C(=O)CCC[C@H](C)OC2=O	·	·	20	·	·	·
Cc1ccc2[nH]c(=S)n(-c3cccnc3)c(=O)c2c1	2	-2	-4	50*	-2	?
CNC(=O)C[C@H]1CC[C@@H]2NC[C@H](O)COC[C@H]2O1	·	·	12	·	·	·
CCOC(=O)[C@]12Cc3ccc4ccccc4c3[C@H]1N(Cc1ccccc1)C(=O)c1ccccc12	·	·	-99	·	·	·
Cn1c2ccccc2c2c(C(=O)N3CCC4(CC3)OCCO4)cn(C3CCCC3)c(=O)c21	7	-7	30	5	·	·
CCC(=NCC1CCCO1)c1c(O)n(Cc2ccccc2)c(=O)[nH]c1=O (configuration not stated)	3	-3	-4	-4	·	·
O=C(c1ccc2c3c(cccc13)CC2)C1CCCN(Cc2ncc[nH]2)C1 (configuration not stated)	-4	4	50*	27	·	·	Neddyl inh conf=i
Cc1ccc(-c2cc(-c3ccc(C)cc3)[n+](-c3ccc(C(=O)[O-])cc3)c(-c3ccc(C)cc3)c2)cc1	3	-3	40*	20	·	·	Neddyl inh conf=+
